Data from ChEMBL document CHEMBL2177074, “Variation of the net charge, lipophilicity, and side chain flexibility in Dmt(1)-DALDA: Effect on Opioid Activity and Biodistribution” (J Med Chem, 2012).
The source made the active and inactive calls. Non-standard residues stand in square brackets, D forms with d. Residues, ends and D or L forms follow the SMILES beside them. Dmt = Cc1cc(O)cc(C)c1C[C@H](N)C(=O)O; dCit = NC(=O)NCCC[C@@H](N)C(=O)O; NMeNle = CCCC[C@H](NC)C(=O)O; Nle = CCCC[C@H](N)C(=O)O

Experiments:
[1] = Metabolic stability in mouse brain assessed as compound recovery after 2 hrs; format: ADME, tissue-based; details: read-out: Stability
Outline: (§1)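 100 µg unlabelled peptide in Krebs-Henseleit buffer pH 7.4 incubated at 37 °C with shaking, in 250 µl mouse plasma or brain homogenate (150 µg protein). Aliquots quenched with TFA, heated 5 min at 95 °C, then centrifuged. Supernatants analysed by UPLC or HPLC (210 nm); recovery measured after 2 h.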

[2] = Half life in sheep blood; format: ADME, cell-free, Ovis aries, Plasma
Mus musculus [3] = test: Antinociceptive activity in CD1 mouse assessed as thermal-stimulus induced tail flick latency at 1 umol/kg, ip after 60 mins; format: functional, organism-based
Kidney = test: Biodistribution in ICR-CD1 mouse kidney at 30000 cpm/uL, iv; format: ADME, organism-based; details: in vivo
Outline: (§2)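 After intravenous 125I-peptide, kidneys, liver and other organs collected immediately after brain dissection, weighed and gamma-counted. Serum obtained by centrifugation at 10 000 × g for 15 min. Results expressed as % of injected dose per g tissue, normalized to body weight.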

Mus musculus [4] = test: Antinociceptive activity in sc dosed CD1 mouse assessed as thermal-stimulus induced tail flick latency after 6 to 7 hrs; format: functional, organism-based
Outline: (§3)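 Male CD-1 mice (25–35 g) dosed s.c. at 10 µl/g. Radiant-heat tail-flick latency measured with a 10 s cut-off and expressed as %MPE. At least three doses, 5–6 mice per dose.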

[5] = Metabolic stability in mouse plasma assessed as compound recovery after 2 hrs; format: ADME, cell-free; details: read-out: Stability; outline: as §1
Mus musculus [6] = test: Antinociceptive activity in CD1 mouse assessed as thermal-stimulus induced tail flick latency at 1 umol/kg, ip up to 120 mins; format: functional, organism-based
Brain [7] = test: Blood brain barrier transport in ICR-CD1 mouse brain assessed as unidirectional initial influx rate at 30000 cpm/uL, iv; format: ADME, organism-based; details: in vivo
Mus musculus [8] = test: Antinociceptive activity in CD1 mouse assessed as AUC of thermal-stimulus induced tail flick latency assessed per min at 1 umol/kg, ip up to 120 mins; format: functional
Serum = test: Biodistribution in ICR-CD1 mouse serum at 30000 cpm/uL, iv after 15 mins; format: ADME, organism-based; details: in vivo, 0.25 h; outline: as §2
Brain [9] = test: Blood brain barrier transport in ICR-CD1 mouse brain assessed as brain efflux rate coefficient at 30000 cpm/uL, iv; format: ADME, organism-based; details: in vivo
Mus musculus [10] = test: Antinociceptive activity in sc dosed CD1 mouse assessed as thermal-stimulus induced tail flick latency after 2 hrs; format: functional; outline: as §3
[11] = biological target: Delta-type opioid receptor (Rattus norvegicus, UniProt P33533); test: Displacement of [3H]DSLET from delta opioid receptor in rat brain membranes after 2 hrs; format: cell membranes
Delta-type opioid receptor (Rattus norvegicus, UniProt P33533), sequence (P33533 whole entry): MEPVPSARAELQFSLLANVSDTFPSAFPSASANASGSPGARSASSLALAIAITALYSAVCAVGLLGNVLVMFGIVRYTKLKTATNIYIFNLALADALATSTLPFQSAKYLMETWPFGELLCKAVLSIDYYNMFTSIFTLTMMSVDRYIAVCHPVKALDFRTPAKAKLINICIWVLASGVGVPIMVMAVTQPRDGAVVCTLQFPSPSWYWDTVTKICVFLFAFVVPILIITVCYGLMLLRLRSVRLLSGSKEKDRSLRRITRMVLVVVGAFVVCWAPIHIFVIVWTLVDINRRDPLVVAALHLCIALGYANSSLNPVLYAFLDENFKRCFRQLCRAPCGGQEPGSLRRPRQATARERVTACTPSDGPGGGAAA

Mu-type opioid receptor [12] = biological target: Mu-type opioid receptor (Cavia porcellus, UniProt P97266); test: (§4) Agonist activity at mu opioid receptor in guinea pig ileum; format: functional, tissue-based
Mu-type opioid receptor (Cavia porcellus, UniProt P97266), sequence (P97266 whole entry): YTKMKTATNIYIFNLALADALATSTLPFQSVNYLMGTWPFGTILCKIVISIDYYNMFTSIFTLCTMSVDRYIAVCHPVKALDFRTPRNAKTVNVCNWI
Outline: (§5)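 Isolated tissue bioassays: mouse vas deferens and guinea pig ileum preparations. A [Leu5]enkephalin dose-response curve was run as standard on each preparation, and test IC50 values were normalized against it.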

[13] = biological target: Delta-type opioid receptor (Mus musculus, UniProt P32300); test: (§6) Agonist activity at delta opioid receptor in mouse vas deferens; format: functional, tissue-based; outline: as §5
Delta-type opioid receptor (Mus musculus, UniProt P32300), sequence (P32300 whole entry): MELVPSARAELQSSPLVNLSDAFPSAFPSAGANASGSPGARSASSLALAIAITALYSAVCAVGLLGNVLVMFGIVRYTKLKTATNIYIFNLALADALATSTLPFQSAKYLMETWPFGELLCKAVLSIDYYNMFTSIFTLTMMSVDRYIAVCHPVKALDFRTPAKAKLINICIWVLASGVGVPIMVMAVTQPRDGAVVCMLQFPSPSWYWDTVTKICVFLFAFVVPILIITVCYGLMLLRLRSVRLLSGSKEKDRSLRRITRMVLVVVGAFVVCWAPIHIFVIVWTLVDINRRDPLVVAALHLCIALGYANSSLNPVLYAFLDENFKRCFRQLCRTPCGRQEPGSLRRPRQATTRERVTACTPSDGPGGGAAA

Mu-type opioid receptor [14] = biological target: Mu-type opioid receptor (Rattus norvegicus, UniProt P33535); test: Displacement of [3H]DAMGO from mu opioid receptor in rat brain membranes after 2 hrs; format: cell membranes
Mu-type opioid receptor (Rattus norvegicus, UniProt P33535), sequence (P33535 whole entry): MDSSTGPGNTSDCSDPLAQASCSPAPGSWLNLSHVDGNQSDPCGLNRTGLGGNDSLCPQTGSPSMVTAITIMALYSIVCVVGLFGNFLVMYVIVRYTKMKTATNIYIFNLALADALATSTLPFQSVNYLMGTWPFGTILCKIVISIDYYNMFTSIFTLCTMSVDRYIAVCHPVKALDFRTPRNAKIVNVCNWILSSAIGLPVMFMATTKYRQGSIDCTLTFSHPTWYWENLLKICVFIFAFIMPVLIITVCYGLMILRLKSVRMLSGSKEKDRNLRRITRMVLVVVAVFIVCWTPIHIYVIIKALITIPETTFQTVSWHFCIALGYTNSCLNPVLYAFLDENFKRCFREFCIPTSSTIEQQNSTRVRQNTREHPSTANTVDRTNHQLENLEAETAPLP

[15] = biological target: Kappa-type opioid receptor (Cavia porcellus, UniProt P41144); test: Displacement of [3H]U69,593 from kappa opioid receptor in guinea pig ileum membranes after 2 hrs; format: cell membranes, Membrane
Kappa-type opioid receptor, sequence (P41144 whole entry): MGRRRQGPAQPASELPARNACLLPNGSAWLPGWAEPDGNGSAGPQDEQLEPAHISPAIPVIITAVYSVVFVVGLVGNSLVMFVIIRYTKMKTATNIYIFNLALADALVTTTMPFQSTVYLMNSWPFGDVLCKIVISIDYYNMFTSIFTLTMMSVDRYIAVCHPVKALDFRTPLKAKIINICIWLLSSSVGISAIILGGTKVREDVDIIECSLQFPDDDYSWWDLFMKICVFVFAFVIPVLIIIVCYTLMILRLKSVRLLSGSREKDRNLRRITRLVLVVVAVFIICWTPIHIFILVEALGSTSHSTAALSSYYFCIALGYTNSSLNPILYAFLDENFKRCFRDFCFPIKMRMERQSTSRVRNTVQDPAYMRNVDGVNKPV

[16] = biological target: Mu-type opioid receptor (Cavia porcellus) (UniProt P97266); test: as §4; format: functional, tissue-based; outline: as §5
Mu-type opioid receptor (Cavia porcellus), sequence (P97266 whole entry): as the sequence (P97266 whole entry) above

Mus musculus [17] = test: Antinociceptive activity in sc dosed CD1 mouse assessed as thermal-stimulus induced tail flick latency after 1 hr; format: functional; outline: as §3
Mus musculus [18] = test: Antinociceptive activity in sc dosed CD1 mouse assessed as thermal-stimulus induced tail flick latency after 2 to 3 hrs; format: functional, organism-based; outline: as §3
Mus musculus [19] = test: Antinociceptive activity in sc dosed CD1 mouse assessed as thermal-stimulus induced tail flick latency after 1 hr relative to morphine; format: functional; outline: as §3
Mus musculus [20] = test: Antinociceptive activity in CD1 mouse assessed as thermal-stimulus induced tail flick latency at 1 umol/kg, ip after 45 to 60 mins; format: functional, organism-based
Mus musculus [21] = test: Antinociceptive activity in sc dosed CD1 mouse assessed as thermal-stimulus induced tail flick latency; format: functional; outline: as §3
[22] = biological target: Delta-type opioid receptor (Mus musculus) (UniProt P32300); test: as §6; format: functional, tissue-based; outline: as §5
Delta-type opioid receptor (Mus musculus), sequence (P32300 whole entry): as the sequence (P32300 whole entry) above

Liver = test: Biodistribution in ICR-CD1 mouse liver at 30000 cpm/uL, iv; format: ADME, organism-based; details: in vivo; outline: as §2
Mus musculus [23] = test: Antinociceptive activity in CD1 mouse assessed as thermal-stimulus induced tail flick latency at 1 umol/kg, ip after 45 mins; format: functional, organism-based
Mus musculus [24] = test: Antinociceptive activity in sc dosed CD1 mouse assessed as thermal-stimulus induced tail flick latency after 30 mins; details: 0.5 h

Compound | remaining at 2 h [1] | remaining at 2 h [5] | Activity (Mus musculus [6]) | Kin (Brain [7]) | Activity (Mus musculus [8]) | Drug uptake (Serum) | Activity (Brain [9]) | Ki [11] | IC50 (Mu-type opioid receptor [12]) | IC50 [13] | Ki (Mu-type opioid receptor [14]) | Ki [15] | also measured
Cc1cc(O)cc(C)c1C[C@H](N)C(=O)N[C@H](CCCNC(=N)N)C(=O)N[C@@H](Cc1ccccc1)C(=O)N[C@@H](CCCCN)C(N)=O | 103% | 94.7% | Active | 9.44 µL/g/min | 750 %.min | Active | 0.058 min⁻¹ | – | – | – | – | – | half-life [2]: 1.8 h; Activity (Mus musculus [3]): Active; Drug uptake (Kidney): Active; Activity (Mus musculus [4]): Dose-dependent effect; ED50 (Mus musculus [10]): 0.15 µmol/kg
CCCC[C@@H](C(N)=O)N(C)C(=O)[C@H](Cc1ccccc1)NC(=O)[C@@H](CCCN=C(N)N)NC(=O)[C@@H](N)Cc1c(C)cc(O)cc1C | – | – | – | – | – | – | – | 16 nM | 4.35 nM | 1.5 nM | 0.26 nM | 14.4 nM | –
Cc1cc(O)cc(C)c1C[C@H](N)C(=O)N[C@H](CCCN=C(N)N)C(=O)N[C@H]1Cc2ccccc2CN(CC(N)=O)C1=O | 99.6% | 107% | – | 14.89 µL/g/min | – | Active | 0.096 min⁻¹ | – | – | – | – | – | Drug uptake (Kidney): Active
CCCC[C@@H](C(N)=O)N1Cc2ccccc2C[C@H](NC(=O)[C@@H](CCCNC(N)=O)NC(=O)[C@@H](N)Cc2c(C)cc(O)cc2C)C1=O | – | – | – | – | – | – | – | 3.18 nM | – | 1.16 nM | 0.93 nM | 11.1 nM | IC35 [16]: 0.78 nM
Cc1cc(O)cc(C)c1C[C@H](N)C(=O)N[C@H](CCCNC(N)=O)C(=O)N[C@@H](Cc1ccccc1)C(=O)N(C)[C@@H](CCCCN)C(N)=O | 95% | 104% | Active | 11.35 µL/g/min | 1412 %.min | Active | 0.01 min⁻¹ | 39.2 nM | 1.01 nM | 4.4 nM | 0.94 nM | 11.5 nM | ED50 (Mus musculus [17]): 0.16 µmol/kg; Activity (Mus musculus [18]): Active; Ratio (Mus musculus [19]): 41; Activity (Mus musculus [20]): Active
CCCC[C@@H](C(N)=O)N1Cc2ccccc2C[C@H](NC(=O)[C@@H](CCCN=C(N)N)NC(=O)[C@@H](N)Cc2c(C)cc(O)cc2C)C1=O | – | – | – | – | – | – | – | 7.46 nM | 1.45 nM | 3.1 nM | 0.43 nM | 1.12 nM | –
Cc1cc(O)cc(C)c1C[C@H](N)C(=O)N[C@H](CCCNC(=N)N)C(=O)N[C@H]1Cc2ccccc2CN(CC(N)=O)C1=O | – | – | Active | – | 253 %.min | – | – | – | – | – | – | – | ED50 (Mus musculus [17]): 0.47 µmol/kg; Activity (Mus musculus [4]): Dose-dependent effect; Ratio (Mus musculus [19]): 14
CCCC[C@H](NC(=O)[C@H](Cc1ccccc1)NC(=O)[C@@H](CCCNC(=N)N)NC(=O)[C@@H](N)Cc1c(C)cc(O)cc1C)C(N)=O (H-[Dmt][dR]F[Nle]-NH2) | – | – | Active | – | 65 %.min | – | – | – | – | – | – | – | Activity (Mus musculus [3]): Active; ED50 (Mus musculus [21]): > 6 µmol/kg
Cc1cc(O)cc(C)c1C[C@H](N)C(=O)N[C@H](CCCNC(=N)N)C(=O)N[C@H]1Cc2ccccc2CN([C@@H](CCCCN)C(N)=O)C1=O | – | – | – | – | – | – | – | 38.6 nM | 76 nM | – | 0.61 nM | – | IC25 [22]: 64 nM
Cc1cc(O)cc(C)c1C[C@H](N)C(=O)N[C@H](CCCNC(=N)N)C(=O)N[C@@H](Cc1ccccc1)C(=O)N(C)[C@@H](CCCCN)C(N)=O | 94% | 112% | Active | 18.11 µL/g/min | – | Active | 0.028 min⁻¹ | 309 nM | 8.3 nM | 7 nM | 0.26 nM | 56.1 nM | Activity (Mus musculus [4]): Dose-dependent effect; Activity (Mus musculus [20]): Active; ED50 (Mus musculus [10]): 0.13 µmol/kg
C[C@@H](NC(=O)[C@@H](N)Cc1ccc(O)cc1)C(=O)N[C@@H](Cc1ccccc1)C(=O)NCC(=O)N[C@@H](Cc1ccc(O)cc1)C(=O)N1CCC[C@H]1C(=O)N[C@@H](CO)C(N)=O [DERMORPHIN] | – | – | – | – | 46 %.min | – | – | – | – | – | – | – | –
CCCC[C@H](NC(=O)[C@H](Cc1ccccc1)NC(=O)[C@@H](CCCNC(N)=O)NC(=O)[C@@H](N)Cc1c(C)cc(O)cc1C)C(N)=O (H-[Dmt][dCit]F[Nle]-NH2) | – | – | – | – | – | – | – | 3.98 nM | 0.89 nM | 4.7 nM | 0.79 nM | 98.5 nM | –
CCCC[C@H](NC(=O)[C@H](Cc1ccccc1)NC(=O)[C@@H](CCCN=C(N)N)NC(=O)[C@@H](N)Cc1c(C)cc(O)cc1C)C(N)=O (H-[Dmt][dR]F[Nle]-NH2) | 104% | 90.2% | – | 8.48 µL/g/min | – | Active | -0.039 min⁻¹ | 15.2 nM | 2.2 nM | 6.2 nM | 0.23 nM | 16.2 nM | Drug uptake (Liver): Active
Cc1cc(O)cc(C)c1C[C@H](N)C(=O)N[C@H](CCCNC(N)=O)C(=O)N[C@@H](Cc1ccccc1)C(=O)N[C@@H](CCCCN)C(N)=O | 96.2% | 98.3% | Active | 14.91 µL/g/min | 521 %.min | Active | 0.027 min⁻¹ | 50 nM | 0.31 nM | 1.4 nM | 0.57 nM | 20.9 nM | ED50 (Mus musculus [17]): 0.23 µmol/kg; Activity (Mus musculus [3]): Active; Drug uptake (Kidney): Active; Drug uptake (Liver): Active; Activity (Mus musculus [18]): Active; Ratio (Mus musculus [19]): 29; Activity (Mus musculus [23]): Active
Cc1cc(O)cc(C)c1C[C@H](N)C(=O)N[C@H](CCCNC(N)=O)C(=O)N[C@H]1Cc2ccccc2CN([C@@H](CCCCN)C(N)=O)C1=O | – | – | – | – | – | – | – | 56.9 nM | 49 nM | 1000 nM | 2.62 nM | – | –
CN1CC[C@]23c4c5ccc(O)c4O[C@H]2[C@@H](O)C=C[C@H]3[C@H]1C5 [MORPHINE] | – | – | – | – | 66 %.min | – | – | – | – | – | – | – | ED50 (Mus musculus [24]): 6.6 µmol/kg
CCCC[C@@H](C(N)=O)N(C)C(=O)[C@H](Cc1ccccc1)NC(=O)[C@@H](CCCNC(N)=O)NC(=O)[C@@H](N)Cc1c(C)cc(O)cc1C (H-[Dmt][dCit]F[NMeNle]-NH2) | – | – | – | – | – | – | – | 5.03 nM | 0.65 nM | 1.5 nM | 2.92 nM | > 10 nM | –
